This note sets out measurements from ChEMBL document CHEMBL1157620, “1-(Aryl)-6-[alkoxyalkyl]-3-azabicyclo[3.1.0]hexanes and 6-(aryl)-6-[alkoxyalkyl]-3-azabicyclo[3.1.0]hexanes: a new series of potent and selective triple reuptake inhibitors” (J Med Chem, 2010).

Assay [1] has as its target Sodium-dependent dopamine transporter (Homo sapiens, UniProt Q01959). Description: Displacement of [3H]WIN-35428 from human recombinant DAT expressed in BacMam virus-transduced cells by scintillation proximity assay. In kind it is cell-based. In general terms: Loss of bound radioactivity is the signal in a displacement assay; it reports binding, not function.
In assay [2] the target is Sodium-dependent noradrenaline transporter (Homo sapiens, UniProt P23975). Kind of assay: Displacement of [3H]nisoxetine from human recombinant NET expressed in BacMam virus-transduced cells by scintillation proximity assay. In kind it is cell-based. In short, it runs like this: (§1)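 BacMam-transduced membranes in SPA format. SERT: 1 mg/mL beads, 6 μg/mL membranes, 3 nM [3H]citalopram. NET: 2 mg/mL beads, 40 μg/mL membranes, 10 nM [3H]nisoxetine. Incubated overnight at room temperature; pKi from pIC50 by Cheng-Prusoff.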
Chain of Sodium-dependent noradrenaline transporter (P23975 whole entry): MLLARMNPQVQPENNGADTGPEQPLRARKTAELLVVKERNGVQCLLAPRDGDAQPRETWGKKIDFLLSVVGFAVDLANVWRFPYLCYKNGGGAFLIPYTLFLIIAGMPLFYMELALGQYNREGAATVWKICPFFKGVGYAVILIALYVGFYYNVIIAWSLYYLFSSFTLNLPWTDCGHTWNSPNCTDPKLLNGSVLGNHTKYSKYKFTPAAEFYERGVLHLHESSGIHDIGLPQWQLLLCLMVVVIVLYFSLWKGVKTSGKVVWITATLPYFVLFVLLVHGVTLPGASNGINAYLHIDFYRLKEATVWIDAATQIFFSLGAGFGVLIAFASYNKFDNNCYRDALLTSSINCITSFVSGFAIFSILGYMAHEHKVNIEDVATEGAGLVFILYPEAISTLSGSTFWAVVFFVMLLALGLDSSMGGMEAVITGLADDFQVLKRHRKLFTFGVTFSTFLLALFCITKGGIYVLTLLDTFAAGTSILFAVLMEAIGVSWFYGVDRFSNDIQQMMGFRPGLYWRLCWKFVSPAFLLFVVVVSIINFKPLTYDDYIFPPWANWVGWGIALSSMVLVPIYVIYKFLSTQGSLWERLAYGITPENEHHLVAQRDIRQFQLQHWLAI

Assay [3] addresses Sodium-dependent serotonin transporter (Homo sapiens, UniProt P31645). Kind of assay: Displacement of [3H]citalopram from human recombinant SERT expressed in BacMam virus-transduced cells by scintillation proximity assay. In kind it is cell-based. In short, it runs like this: as §1
For the next assay, the target named is Cytochrome P450 2D6 (Homo sapiens, UniProt P10635). Description: Inhibition of human […] by fluorescence assay. Format: ADME. In short, it runs like this: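 Recombinant human P450 bactosomes (0.1 mg/mL) in 50 mM phosphate, pH 7.4. Test compound at 0.1-10 μM, preincubated 10 min at 37 °C with fluorogenic substrate: ethoxyresorufin 0.5 μM (1A2), FCA 50 μM (2C9), BMC 10 μM (2C19), MMC 10 μM (2D6).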
Chain of Cytochrome P450 2D6 (P10635 whole entry): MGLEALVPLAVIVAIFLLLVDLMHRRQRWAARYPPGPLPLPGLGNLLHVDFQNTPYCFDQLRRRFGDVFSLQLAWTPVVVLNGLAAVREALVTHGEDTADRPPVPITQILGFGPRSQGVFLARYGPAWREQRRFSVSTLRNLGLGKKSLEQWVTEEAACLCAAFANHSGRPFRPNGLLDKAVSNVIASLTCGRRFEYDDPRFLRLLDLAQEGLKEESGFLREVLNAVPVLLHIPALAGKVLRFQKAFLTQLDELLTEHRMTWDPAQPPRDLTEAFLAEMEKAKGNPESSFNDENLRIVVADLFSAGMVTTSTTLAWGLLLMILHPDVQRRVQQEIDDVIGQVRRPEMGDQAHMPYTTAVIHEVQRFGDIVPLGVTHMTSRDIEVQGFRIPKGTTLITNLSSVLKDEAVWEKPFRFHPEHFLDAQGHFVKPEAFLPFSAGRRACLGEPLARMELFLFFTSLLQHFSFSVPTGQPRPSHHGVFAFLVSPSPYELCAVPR

Where only a bound is given, the exact number is not on record here.

Chain of Sodium-dependent serotonin transporter (P31645 whole entry): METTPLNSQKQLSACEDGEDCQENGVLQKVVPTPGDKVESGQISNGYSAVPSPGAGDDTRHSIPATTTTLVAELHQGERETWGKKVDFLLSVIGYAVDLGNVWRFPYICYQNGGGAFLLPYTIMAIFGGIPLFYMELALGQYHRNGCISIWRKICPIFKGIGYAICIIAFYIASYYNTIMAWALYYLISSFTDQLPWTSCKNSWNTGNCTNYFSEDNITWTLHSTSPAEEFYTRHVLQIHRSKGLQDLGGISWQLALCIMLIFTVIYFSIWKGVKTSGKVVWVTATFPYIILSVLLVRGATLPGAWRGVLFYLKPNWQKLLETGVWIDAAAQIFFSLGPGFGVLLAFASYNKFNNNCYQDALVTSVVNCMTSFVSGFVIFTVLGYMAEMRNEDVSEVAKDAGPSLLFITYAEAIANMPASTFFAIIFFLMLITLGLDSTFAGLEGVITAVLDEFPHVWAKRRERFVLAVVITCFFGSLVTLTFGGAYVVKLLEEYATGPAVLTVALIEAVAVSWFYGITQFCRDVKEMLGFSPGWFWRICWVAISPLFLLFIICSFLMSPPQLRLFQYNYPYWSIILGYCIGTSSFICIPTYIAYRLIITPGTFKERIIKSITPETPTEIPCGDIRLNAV
Chain of Sodium-dependent dopamine transporter (Q01959 whole entry): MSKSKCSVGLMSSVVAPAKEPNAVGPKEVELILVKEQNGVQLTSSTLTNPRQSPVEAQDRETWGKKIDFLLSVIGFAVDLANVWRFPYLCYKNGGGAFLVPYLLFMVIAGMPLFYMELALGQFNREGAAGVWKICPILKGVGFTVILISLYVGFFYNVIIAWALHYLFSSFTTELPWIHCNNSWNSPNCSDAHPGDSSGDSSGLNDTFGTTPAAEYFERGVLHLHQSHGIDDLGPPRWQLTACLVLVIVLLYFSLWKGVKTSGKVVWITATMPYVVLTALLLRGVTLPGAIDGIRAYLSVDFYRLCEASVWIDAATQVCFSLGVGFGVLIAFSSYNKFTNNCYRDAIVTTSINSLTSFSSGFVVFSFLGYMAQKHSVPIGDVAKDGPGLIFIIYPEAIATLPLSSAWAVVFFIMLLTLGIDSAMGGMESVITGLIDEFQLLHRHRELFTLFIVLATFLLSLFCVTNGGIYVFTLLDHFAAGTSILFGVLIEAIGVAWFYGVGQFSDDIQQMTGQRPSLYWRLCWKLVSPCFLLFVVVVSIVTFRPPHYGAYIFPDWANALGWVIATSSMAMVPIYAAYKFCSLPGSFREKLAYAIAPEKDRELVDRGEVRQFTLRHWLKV

As to `CC(C)OCC[C@]1(c2ccc(Cl)c(Cl)c2)[C@@H]2CNC[C@@H]21`, the inhibitory constant (Ki) is 6.31 nM in assay [1], 1.58 nM in assay [2] and 0.316 nM in assay [3].
Consider `COCC[C@]1(c2ccc(Cl)c(Cl)c2)[C@@H]2CNC[C@@H]21`, for which the Ki was 10 nM in assay [1], 7.94 nM in assay [2] and 0.316 nM in assay [3].
As for `CCOCC[C@]1(c2ccc(Cl)c(Cl)c2)[C@@H]2CNC[C@@H]21`, the Ki in assay [1] is 15.8 nM; in assay [2], 7.94 nM; in assay [3] it was 0.501 nM. At Cytochrome P450 2D6, the IC50 is < 100 nM.
For `FC(F)(F)COC[C@]1(c2ccc(Cl)c(Cl)c2)[C@@H]2CNC[C@@H]21` the same measures were 25.1 nM, 25.1 nM, 1 nM and 300 nM.
On to `Clc1ccc([C@@]2(CCOC3CCC3)[C@@H]3CNC[C@@H]32)cc1Cl`, for which the Ki in assay [1] was 6.31 nM; in assay [2] it was 3.98 nM; in assay [3], 0.2 nM.
For `COCC[C@H]1[C@]2(C)CNC[C@]12c1ccc(Cl)c(Cl)c1` (racemic) the same measures were 63.1 nM, 3.16 nM and 0.794 nM.
For the compound `OC[C@@H]1[C@@H]2CNC[C@]12c1ccc(Cl)c(Cl)c1` (racemic), the Ki was 479 nM in assay [1], 182 nM in assay [2] and 51.3 nM in assay [3].
For `Cc1cnc([C@H]2[C@@H]3CNC[C@@]32c2ccc(Cl)c(Cl)c2)o1` (racemic), in that order: 126 nM, 20 nM and 15.8 nM.
`CCC(C)OCC[C@]1(c2ccc(Cl)c(Cl)c2)[C@@H]2CNC[C@@H]21` (mixture of isomers): the values for the Ki in assay [1], in assay [2] and in assay [3] were 5.01 nM, 3.98 nM and 0.316 nM, respectively.
For `CCOCC[C@H]1[C@@H]2CNC[C@]12c1ccc(Cl)c(Cl)c1` (racemic), in that order: 79.4 nM, 3.98 nM and 0.794 nM.
For `OCC[C@H]1[C@@H]2CNC[C@]12c1ccc(Cl)c(Cl)c1` (racemic) the same measures were 79.4 nM, 7.94 nM and 2.51 nM.
For `CCC(C)OC[C@]1(c2ccc(Cl)c(Cl)c2)[C@@H]2CNC[C@@H]21` (mixture of isomers), in that order: 7.94 nM, 2 nM and 0.251 nM.
Turning to `Fc1ccc(OC[C@H]2[C@@H]3CNC[C@@]32c2ccc(Cl)c(Cl)c2)cc1` (racemic), the Ki in assay [1] is 79.4 nM; in assay [2], 39.8 nM; in assay [3] it was 1.26 nM.
On to `CCC[C@H]1[C@@H]2CNC[C@]12c1ccc(Cl)c(Cl)c1` (racemic), for which the Ki in assay [1] is 25.1 nM; in assay [2], 2 nM; in assay [3] it was 1 nM.
For `COC[C@@H]1[C@@H]2CNC[C@]12c1ccc(Cl)c(Cl)c1` (racemic) the same measures were 661 nM, 1290 nM and 72.4 nM.
Turning to `Clc1ccc([C@]23CNC[C@H]2[C@@H]3COC2CCCCC2)cc1Cl` (racemic), the figures for the Ki in assay [1], in assay [2] and in assay [3] were 20 nM, 2 nM and 1 nM, respectively.
Take `OC[C@H]1[C@@H]2CNC[C@]12c1ccc(Cl)c(Cl)c1` (racemic): the inhibitory constant (Ki) is 457 nM in assay [1], 28.8 nM in assay [2] and 15.5 nM in assay [3].
For `Clc1ccc([C@]23CNC[C@H]2[C@H]3COCC2CC2)cc1Cl` (racemic) the same measures were 501 nM, 126 nM and 31.6 nM.
With `CN(C)C[C@H]1[C@@H]2CNC[C@@]21c1ccc(Cl)c(Cl)c1` (racemic), the Ki in assay [1] was 631 nM; in assay [2] it was 31.6 nM; in assay [3] it was 3.98 nM.
For `COCC[C@H]1[C@@]2(c3ccc(Cl)c(Cl)c3)CNC[C@]12C` (relative stereo) the same measures were 126 nM, 1000 nM and 31.6 nM.
For `Clc1ccc([C@]23CNC[C@H]2[C@@H]3COC2CCCC2)cc1Cl` (relative stereo), in that order: 2.51 nM, 0.158 nM and 0.251 nM.
For `CSC[C@H]1[C@@H]2CNC[C@@]21c1ccc(Cl)c(Cl)c1` (relative stereo) the same measures were 39.8 nM, 1.58 nM and 0.398 nM.
As to `Clc1ccc([C@]23CNC[C@H]2[C@@H]3COCC2CC2)cc1Cl` (relative stereo), the figures for the Ki in assay [1], in assay [2] and in assay [3] were 200 nM, 15.8 nM and 5.01 nM, respectively.
For `CCCOC[C@H]1[C@@H]2CNC[C@@]21c1ccc(Cl)c(Cl)c1` (relative stereo) the same measures were 251 nM, 31.6 nM and 9.55 nM.
Take `CC(C)OC[C@H]1[C@@H]2CNC[C@@]21c1ccc(Cl)c(Cl)c1` (relative stereo): the figures for the Ki in assay [1], in assay [2] and in assay [3] were 251 nM, 200 nM and 39.8 nM, respectively.
For `CCOC[C@H]1[C@@H]2CN(C)C[C@]12c1ccc(Cl)c(Cl)c1` (relative stereo), in that order: 39.8 nM, 15.8 nM and 1.26 nM.
`Clc1ccc([C@]23CNC[C@H]2[C@@H]3COC2CCC2)cc1Cl` (relative stereo): the Ki was 3.98 nM in assay [1], 0.501 nM in assay [2] and 0.316 nM in assay [3].
As for `COC[C@H]1[C@@H]2CNC[C@@]21c1ccc2ccccc2c1` (relative stereo), the values for the Ki in assay [1], in assay [2] and in assay [3] were 398 nM, 316 nM and 12.6 nM, respectively.
For `Clc1ccc([C@@]23CNC[C@@H]2[C@H]3COC2CCC2)cc1Cl` (stereo in doubt) the same measures were 251 nM, 158 nM and 25.1 nM.
On to `COC[C@H]1[C@@H]2CNC[C@@]21c1ccc(Cl)c(Cl)c1` (stereo in doubt), for which the Ki in assay [1] is 110 nM; in assay [2], 3.16 nM; in assay [3], 1.51 nM.
For `Clc1ccc([C@]23CNC[C@H]2[C@@H]3COC2CCCC2)cc1Cl` (stereo in doubt), in that order: 6.31 nM, 0.794 nM and 0.501 nM.
For the compound `Clc1ccc([C@@]23CNC[C@@H]2[C@H]3COC2CCCC2)cc1Cl` (stereo in doubt), the inhibitory constant (Ki) in assay [1] was 100 nM; in assay [2], 12.6 nM; in assay [3], 7.94 nM.
As to `Cc1csc(C[C@H]2[C@@H]3CNC[C@@]32c2ccc(Cl)c(Cl)c2)n1` (stereo in doubt), the pKi in assay [1] is reported as 7.7. Also, the figures for the Ki in assay [2] and in assay [3] were 0.316 nM and 0.2 nM, respectively.
`CCCOC[C@@H]1[C@H]2CNC[C@]21c1ccc(Cl)c(Cl)c1` (stereo in doubt): the Ki in assay [1] was 12.6 nM; in assay [2] it was 0.631 nM; in assay [3], 0.251 nM.
For `CSC[C@H]1[C@@H]2CNC[C@@]21c1ccc(Cl)c(Cl)c1` (stereo in doubt), in that order: 79.4 nM, 5.01 nM and 0.794 nM.
For `CSC[C@@H]1[C@H]2CNC[C@]21c1ccc(Cl)c(Cl)c1` (stereo in doubt), the Ki in assay [1] is 63.1 nM; in assay [2], 316 nM; in assay [3] it was 25.1 nM.
Take `COC[C@@H]1[C@H]2CNC[C@]21c1ccc(Cl)c(Cl)c1` (stereo in doubt): the figures for the Ki in assay [1], in assay [2] and in assay [3] were 513 nM, 224 nM and 25.7 nM, respectively.
For `Clc1ccc([C@]23CNC[C@H]2[C@@H]3COCC2CC2)cc1Cl` (stereo in doubt) the same measures were 25.1 nM, 1.95 nM and 0.955 nM.
For `CCCOC[C@H]1[C@@H]2CNC[C@@]21c1ccc(Cl)c(Cl)c1` (stereo in doubt) the same measures were 20 nM, 0.501 nM and 0.501 nM.
For `CC(C)OC[C@H]1[C@@H]2CNC[C@@]21c1ccc(Cl)c(Cl)c1` (stereo in doubt) the same measures were 7.94 nM, 0.398 nM and 0.2 nM.
Regarding `Cc1csc(C[C@@H]2[C@H]3CNC[C@]32c2ccc(Cl)c(Cl)c2)n1` (stereo in doubt), the results for the Ki in assay [1], in assay [2] and in assay [3] were 50.1 nM, 79.4 nM and 15.8 nM, respectively.
For `Clc1ccc([C@]23CNC[C@H]2[C@@H]3COC2CCC2)cc1Cl` (stereo in doubt), in that order: 12.6 nM, 1.26 nM and 0.631 nM.
For `COC[C@H]1[C@@H]2CNC[C@@]21c1ccc2ccccc2c1` (stereo in doubt), in that order: 50.1 nM, 1 nM and 0.158 nM.

For orientation: Ki means the dissociation constant of the complex between target and ligand, obtained from inhibition or displacement. As usually defined, the IC50 is the point on the concentration scale where inhibition reaches its midpoint. The low end stands for greater potency, the high end for weaker potency. In general, pKi refers to −log10 of the Ki, conventionally taken in molar units.
